For one data set, the system named is A2780. The data set is described as follows: Cytotoxicity against human A2780 cells after 48 hrs by MTT assay. In kind it is functional, cell-based. As to conditions: A2780, 48 h.
Data set [1] has as its system HT-29. In words: Cytotoxicity against human HT-29 cells assessed as inhibition of anchorage-dependent colony formation at 5 uM after 14 days. The class given is functional, cell-based. Summed up: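 HT-29 cells were plated at 500 per well and allowed to attach for 24 h. They were then exposed continuously to compound or DMSO for 14 days, with medium replaced every 72 h. Colonies were fixed in 1% formaldehyde/PBS and stained with 0.1% crystal violet.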

The subject of data set [2] is HT-29. In words: Cell cycle distribution in human HT-29 cells assessed as accumulation at S phase upto 10 uM by flow cytometry. The class given is functional. Summed up:
(§1)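 HT-29 cells were exposed to vehicle or 1, 5 or 10 μM compound for 6, 12, 24 or 48 h. Floating and attached cells were collected, fixed in 70% ethanol and treated with 0.1% Triton X-100. They were stained with PI at 50 μg/mL plus RNaseA at 50 μg/mL for 30 min at room temperature in the dark. FL2 DNA content was read on 10000 cells by flow cytometry. The sub-G1 fraction was taken as apoptotic.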

Data set [3] has as its system DNA topoisomerase 2 (Bos taurus). The data set is described as follows: Inhibition of topoisomerase 2 at 200 uM.
For data set [4], the system named is HT-29. In words: Induction of apoptosis in human HT-29 cells assessed as decrease in accumulation at G0/G1 phase at 1 uM after 48 hrs by flow cytometry. The class given is functional, cell-based. The essentials:
as §1
For orientation: Flow cytometry measures light scatter and fluorescence of single cells or particles in a stream.

In data set [5] the test system is HT-29. The data set is described as follows: Induction of apoptosis in human exponentially growing HT-29 cells. The class given is functional, cell-based. Conditions: TDE = time-dependent effect.
The subject of data set [6] is HT-29. In words: Induction of apoptosis in human HT-29 cells assessed as increase in accumulation at sub-G1 phase at 1 uM after 48 hrs by flow cytometry. In kind it is functional. The essentials:
as §1

Data set [7] deals with Mus musculus. The data set is described as follows: Toxicity in athymic BALB/c nude mouse xenografted with human HT-29 cells assessed as change in body weight at 150 mg/kg, ip for 10 days measured after 30 days. The class given is organism-based. Conditions: in vivo, 720 h. Also on record: dose 150 mg/kg, route intraperitoneal. Summed up: (§2)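 Nude mouse HT-29 xenograft model as above: female athymic BALB/c, 18-22 g, n=6 per group. Dosing was i.p. daily in 400 μL for 10 consecutive days at 75 or 150 mg/kg, with saline controls. Body weight and tumour volume were recorded every 4 days, and the study ended on day 30. Weights were compared with controls by Student's t test.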
A general note: A xenograft is tissue or cells of one species grown in another, often human tumour cells in immunodeficient mice.

Data set [8] has as its system Mus musculus. The data set is described as follows: Toxicity in athymic BALB/c nude mouse xenografted with human HT-29 cells assessed as change in body weight at 75 mg/kg, ip for 10 days measured after 30 days. In kind it is organism-based. Also on record: dose 75 mg/kg, route intraperitoneal. Conditions: in vivo, 720 h. The essentials: as §2
Data set [9] is described as follows: Cytotoxicity against p53-deficient human Hep3B cells after 48 hrs by SRB assay. The class given is functional, cell-based, Hep 3B2. The essentials:
(§3)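 Cell lines came from CCRC, Taiwan. Cells were seeded at about 5 × 10^3 per well and left overnight. They were then given serum-free medium containing 0-10 μM compound (0.08-10 μM serial dilutions) for 48 h at 37 °C. Cells were fixed with TCA (10% final), stained with SRB (0.4% final), and the dye was dissolved in 10 mM Tris with A515 read. IC50 was taken from a fitted log concentration-response curve.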
Background: Sulforhodamine B stains cellular protein and so reports cell mass.

The subject of data set [10] is HT-29. In words: Induction of apoptosis in human HT-29 cells assessed as apoptotic cells at 5 ug/mL after 24 hrs by annexin V/propidium iodide-based flow cytometry. In kind it is functional. Summed up: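 SKOV-3 or HT-29 cells (1-5 × 10^6 cells/mL) were incubated with 0, 5 or 10 μg/mL compound for 24 h. They were then washed and stained with EGFP-Annexin V/PI and analysed immediately by flow cytometry. Annexin V+/PI− cells were scored as apoptotic; PI-permeant cells were scored as necrotic.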

The test system of the next data set is K562. The data set is described as follows: Cytotoxicity against p53-deficient human K562 cells after 48 hrs by SRB assay. The class given is functional, cell-based. Conditions: K562, 48 h.
Data set [11] in a line: Solubility in assay condition at 50 uM. In kind it is physicochemical.
Data set [12] has as its system HT-29. In words: Induction of apoptosis in human HT-29 cells assessed as morphological changes at 5 ug/mL after 24 hrs by immunostaining. In kind it is functional, cell-based. The essentials:
(§4)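 SKOV3 and HT-29 cells were treated with 0.25 or 5 μg/mL for 24 h. Cell morphology was assessed by microscopy after fixation in 4% formaldehyde and Hoechst 33342 staining (10 μg/mL), against an untreated control.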

Data set [13] concerns HT-29. In words: Reduction in topoisomerase 1 expression in human HT-29 cells by immunocytochemistry. The class given is functional, cell-based. Summed up:
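HT-29 and SKOV-3 cells were grown on slides and treated with compound at several concentrations, with an untreated control. Cells were fixed and permeabilised, and endogenous peroxidase was quenched with 0.3% H2O2/methanol. After blocking with 10% goat serum, slides were stained with anti-Top I (1:100, 10 h), then biotinylated secondary and avidin-biotin-HRP, and developed with DAB.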

The next data set relates to HeLa. In words: Cytotoxicity against p53-deficient human HeLa cells after 48 hrs by SRB assay. In kind it is functional, cell-based. Summed up:
as §3

Data set [14] has as its system Mus musculus. In words: Toxicity in athymic BALB/c nude mouse xenografted with human HT-29 cells assessed as morbidity at 75 mg/kg, ip for 10 days measured after 30 days. Further details: dose 75 mg/kg, route intraperitoneal. Conditions: in vivo, 720 h. The class given is organism-based. Summed up:
as §2

The next data set has as its system A549. The data set is described as follows: Cytotoxicity against human A549 cells expressing wild type p53 after 48 hrs by SRB assay. In kind it is functional, cell-based. As to conditions: A549, 48 h. Summed up:
as §3

Data set [15] has as its system Mus musculus. The data set is described as follows: Toxicity in athymic BALB/c nude mouse xenografted with human HT-29 cells assessed as morbidity at 150 mg/kg, ip for 10 days measured after 30 days. In kind it is organism-based. Also on record: dose 150 mg/kg, route intraperitoneal. As to conditions: in vivo, 720 h. Summed up: as §2
Data set [16] deals with T1, DNA topoisomerase 1 (Homo sapiens) (UniProt P11387).
T1 sequence (whole entry): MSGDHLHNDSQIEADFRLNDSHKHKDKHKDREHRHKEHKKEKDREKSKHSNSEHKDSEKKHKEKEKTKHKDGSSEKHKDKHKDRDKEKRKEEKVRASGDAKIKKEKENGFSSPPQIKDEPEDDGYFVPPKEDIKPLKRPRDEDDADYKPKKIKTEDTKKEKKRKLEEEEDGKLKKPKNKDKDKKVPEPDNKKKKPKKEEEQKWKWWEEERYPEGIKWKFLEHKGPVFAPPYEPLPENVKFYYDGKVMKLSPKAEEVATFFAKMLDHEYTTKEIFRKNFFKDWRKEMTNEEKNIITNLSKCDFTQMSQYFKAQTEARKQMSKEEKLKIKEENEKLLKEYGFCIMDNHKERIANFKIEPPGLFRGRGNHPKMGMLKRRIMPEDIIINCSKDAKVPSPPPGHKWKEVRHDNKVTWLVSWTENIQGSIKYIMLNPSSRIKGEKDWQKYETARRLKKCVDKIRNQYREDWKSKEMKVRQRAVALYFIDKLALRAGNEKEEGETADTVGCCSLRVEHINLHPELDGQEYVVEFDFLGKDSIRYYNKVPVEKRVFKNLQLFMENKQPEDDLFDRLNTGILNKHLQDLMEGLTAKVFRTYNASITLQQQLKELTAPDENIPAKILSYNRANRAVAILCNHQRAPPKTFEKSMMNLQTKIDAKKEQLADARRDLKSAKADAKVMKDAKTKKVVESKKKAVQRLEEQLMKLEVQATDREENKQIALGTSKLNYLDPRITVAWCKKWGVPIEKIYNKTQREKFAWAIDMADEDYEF
In words: Inhibition of DNA topoisomerase 1-mediated supercoiled Escherichia coli pBR322 DNA relaxation upto 25 uM after 30 mins.

The subject of another data set is SK-OV-3. In words: Induction of apoptosis in human SKOV3 cells assessed as morphological changes at 5 ug/mL after 24 hrs by immunostaining. The class given is functional, cell-based. The essentials:
as §4

pIC50: −log10 of the molar value. Active and inactive are the calls of the source. No cut-off for these calls is given here.

Here are results for one molecule from ChEMBL document CHEMBL1153527, “Discovery of a novel series of quinolone and naphthyridine derivatives as potential topoisomerase I inhibitors by scaffold modification” (J Med Chem, 2009).

Broadly, the pIC50 is −log10 of the IC50, conventionally taken in molar units. For orientation: GI50 means the concentration that inhibits growth by half. The low end stands for more potent growth inhibition, the high end for less potent growth inhibition. For the molecule `CCn1cc(-c2nc3ccc([N+](=O)[O-])cc3o2)c(=O)c2cc(F)c(N3CCNC(C)C3)c(F)c21` (centres undefined), the pIC50 in the data set with A2780 is 6.70; in data set [9], 5.41; in the data set on K562, 5.34; with HeLa, 5.62; with A549, 5.82. Further, the result with HT-29 [1], in the data set on HT-29 [4], in the data set with HT-29 [12] and in the data set with SK-OV-3 was Active. The Activity was 5% in the data set with HT-29 [2]; “tde” in the data set with HT-29 [5]; 35.5% with HT-29 [6]; “Non-toxic” in the data set on Mus musculus [7]; “Non-toxic” in the data set on Mus musculus [8]; 23.5% in the data set on HT-29 [10]. The Activity result in the data set on HT-29 [13] is “Dose-dependent effect”; in the data set on Mus musculus [14], “Non-toxic”; with Mus musculus [15] it was “Non-toxic”. For the same molecule, the inhibition result in data set [3] and in [16] was “inactive” each time. For the same molecule, the results for the GI50 (in [9]; with HeLa; in the data set on A549) were 1500 nM, 1100 nM and 800 nM, respectively. The solubility result in data set [11] was “Insoluble”.
